Source: ChEMBL document CHEMBL1121441, “Synthesis and properties of the sulfonyl analogues of 4(5)-aminoimidazole-5(4)-carboxamide, 4(5)-(formylamino)imidazole-5(4)-carboxamide, guanine, and xanthine” (J Med Chem, 1980)
The source made the active and inactive calls. No cut-off for these calls is given here.

How the values were obtained:
L1210 = test: Compound tested for inhibition of growth of L1210 cells in culture at 10e-4 M; NI = no inhibition; type: functional, cell-based; settings: Mus musculus
Summary of the method: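 Murine L1210 leukemia cells were harvested in log phase and resuspended in RPMI 1640 with 10% fetal bovine serum at a starting density of 17.5×10^4 cells/mL. Analogue stock was 5×10⁻³ M in phosphate-buffered saline, pH 7.4, filter-sterilized, then serially diluted in medium. Final concentrations were 10⁻⁴ to 10⁻⁸ M. Cultures grew 72 h at 37 °C and were counted every 24 h by Coulter counter against untreated controls.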

[1] = Compound was tested for apparent dissociation constant at pH 7; type: ADME
Summary of the method: (§1)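 pKa values were determined potentiometrically on 0.001 M solutions with a pH meter. For one analogue the values came from least-squares analysis with activity corrections. Measurement temperature was recorded with each value, and standard deviations were reported.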

[2] = Compound was tested for apparent dissociation constant at pH 13; type: ADME; summary of the method: as §1
[3] = Compound was tested for apparent dissociation constant at pH 10; type: ADME; summary of the method: as §1
[4] = Compound was tested for apparent dissociation constant at pH 14; type: ADME; summary of the method: as §1
[5] = Compound was tested for apparent dissociation constant at pH 9; type: ADME; summary of the method: as §1

Row | pKa [1] | pKa [2] | pKa [3] | pKa [4] | pKa [5] | Compound | inhibition (L1210)
1 | 9.43 |  |  |  |  | Nc1[nH]cnc1S(N)(=O)=O | inactive
2 | 2.55 | 11 | 8.99 |  |  | O=C1Nc2[nH]cnc2S(=O)(=O)N1 | inactive
3 |  |  |  | 11.6 | 6.84 | NC1=NS(=O)(=O)c2nc[nH]c2N1 | inactive
4 | 8.7 |  |  |  |  | NS(=O)(=O)c1[nH]cnc1NC=O | inactive
